High-throughput results deposited in PubChem by Johns Hopkins Ion Channel Center.
hERG protect – hERG (human) protection from proarrhythmic block; activation (rescue from dofetilide block), less the hit threshold, % at 10 µM; AID 1511; actives 0.51% (n = 310,000); Q12809; CHO-hERG, FluxOR thallium flux, dofetilide IC70 present;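 active means activation above the mean of controls blocked by dofetilide plus 5 SD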;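 further: thallium influx through hERG after potassium depolarization seen as dye fluorescence rise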
KCNK3 inh – human KCNK3 channel inhibition, primary screen; O14649; CHO-KCNK3 thallium flux, FluxOR fluorescence; stronger effect = lower value; B-score at 10 µM; actives 0.84% (n = 340,000);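 active means B-score under library mean minus 4 SD, starting fluorescence ratio at most library mean plus 5 SD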;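 further: more negative B-score means stronger inhibition of thallium flux through KCNK3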
KCNQ1 pot – human KCNQ1 channel potentiation or activation; actives 0.35% (n = 310,000); CHO-K1 KCNQ1, thallium flux FluxOR fluorescence; stronger effect = higher value; AID 2648; P51787; B-score at 10 µM;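 active means fluorescence ratio B-score, a plate-corrected score, at least three library SD, with initial intensity B-score within 5 SD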
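Schedule – 37 °C overnight plating, 90-min dark dye load, 20-min compound pretreatment · System – stable KCNQ1 CHO-K1 line · Probe or stimulus – thallium- and potassium-containing depolarizing buffer · Measured by – kinetic FluxOR fluorescence, 10 s baseline plus 110 s post-stimulus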
Kir21 inh – inhibitors of mouse Kir2.1 inward-rectifier potassium channel. P35561. HEK293-Kir2.1, FluxOR thallium flux fluorescence; stronger effect = lower value. B-score at 10 µM. actives 0.85% (n = 310,000);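 active means fluorescence ratio B-score at or below minus 3 SD of library scores, with starting-brightness B-score within 2 SD, cut at about -4.2 in these data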;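 further: channel flux triggered by added potassium and thallium sulfate stimulus; B-score of peak minus minimum fluorescence over baseline after thallium stimulus; more negative B-score means stronger Kir2.1 block with less thallium influx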
KCNK9 inh – blocks the human KCNK9 two-pore domain potassium channel | Q9NPC2 | HEK293 KCNK9, FluxOR thallium flux fluorescence; stronger effect = lower value | B-score at 10 µM | actives 1.2% (n = 310,000) | AID 488922;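 active means ratio B-score over 3 SD below the library mean, with starting fluorescence within 5 SD of its mean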;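 further: negative B-score means less thallium flux so channel inhibition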
Target sequence (Q9NPC2 whole entry, looked up, the tested form may be a part): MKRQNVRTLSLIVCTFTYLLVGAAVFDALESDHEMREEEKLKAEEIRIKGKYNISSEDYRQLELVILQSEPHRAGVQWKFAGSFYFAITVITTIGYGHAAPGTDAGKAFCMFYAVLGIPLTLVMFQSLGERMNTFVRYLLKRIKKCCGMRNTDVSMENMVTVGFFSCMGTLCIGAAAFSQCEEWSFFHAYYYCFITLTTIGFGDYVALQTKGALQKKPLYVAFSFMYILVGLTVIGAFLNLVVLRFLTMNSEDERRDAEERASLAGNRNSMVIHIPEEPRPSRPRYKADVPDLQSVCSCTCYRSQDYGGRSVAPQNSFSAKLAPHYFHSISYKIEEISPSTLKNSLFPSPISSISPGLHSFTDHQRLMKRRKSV
KCNQ1 inh – blocks the human KCNQ1 potassium channel. B-score at 10 µM. AID 2642. P51787. CHO-K1 KCNQ1, FluxOR thallium flux fluorescence; stronger effect = higher value. actives 1.3% (n = 310,000);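 active means compounds whose thallium flux B-score, printed positive for inhibition, exceeds three library SD while starting fluorescence stays within three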;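 further: channel opened by potassium depolarization with thallium stimulus after 20 min compound exposure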
KCNK9 block conf – confirmation of human KCNK9 potassium channel inhibitors; actives 43% (n = 4,900); inhibition, % at 10 µM; shares compounds with KCNK9 inh; AID 492992; HEK293 KCNK9 cells, FluxOR thallium flux fluorescence;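 active means thallium signal inhibited by more than 5 SD of the compound-free buffer control wells, on both duplicate plates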;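 further: 0% = assay buffer control wells without compound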
Kir21 sel – tests whether KCNK9 modulators also affect mouse Kir2.1; shares compounds with KCNK9 inh; Kir2.1 cells, FluxOR thallium flux fluorescence; actives 4% (n = 4,900); AID 492993; inhibition, % at 10 µM;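 active means thallium signal drop more than 5 SD beyond the mean of the no-compound control wells, seen in both duplicate plates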;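 further: signal is fluorescence rise after thallium addition divided by baseline fluorescence; plate controls were assay buffer only for no effect and full block by chlorpromazine control for full effect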
HEK293 Tl ctr – second counter-screen for KCNK9 modulators: effect in non-induced cells. inhibition, % at 10 µM. shares compounds with KCNK9 inh. non-induced KCNK9-HEK293, FluxOR thallium flux. AID 492997. actives 40% (n = 4,900);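 active means thallium signal drop beyond 5 SD of the untreated control mean, on both duplicate plates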;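 further: plate controls were buffer only IC0 wells for no effect and SID17386958 at its maximal inhibitory level for full effect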
Active calls of the source: *; i = inactive; x = no result given. Compounds with a hit are over-represented: about 3.8% of the library has one in this group of screens.

SMILES	hERG protect	KCNK3 inh	KCNQ1 pot	Kir21 inh	KCNK9 inh	KCNQ1 inh	KCNK9 block conf	Kir21 sel	HEK293 Tl ctr
ONC(=Nc1ccccc1Cl)c1c(F)cccc1F	-3.3	i	i	-2.44	i	i	x	x	x
O=C(NCCCN1CCOCC1)C(=O)N/N=C/c1ccc2c(c1)OCO2	-5.0	i	i	0.56	i	i	x	x	x
Fc1ccc(N2N=C(c3cccs3)CC2c2ccccc2)cc1 (stereo not drawn)	-13.1	i	i	-0.32	-11.2*	i	49.5%*	i	45.0%*
CC(C)(C)n1nnnc1C(c1cccs1)N(Cc1cccnc1)Cc1ccccc1Cl (stereo not drawn)	-8.7	i	i	-0.06	-19.2*	i	70.0%*	i	54.5%*
CCCCCCCCCCCCCCCC[N+](C)(C)CCl	x	i	x	x	x	x	x	x	x
COc1ccc2cc(C3(C)NC(=O)N(CC(=O)N4CCCCC4)C3=O)ccc2c1 (stereo not drawn)	x	i	x	x	x	x	x	x	x
COC(=O)c1ccc(C(NC(=O)OCc2ccccc2)/C(C)=C/[C@@H](C)C(=O)NCc2ccc(-c3ccccc3)cc2)cc1 (stereo partly drawn)	-14.3	i	i	1.87	i	i	x	x	x
O=C(COC(=O)C1CCC1)NCc1ccccc1	-5.5	i	i	-0.84	i	i	x	x	x
CCCN(C(=O)/C=C/c1ccc(S(=O)(=O)N(CC)CC)cc1)C1CCS(=O)(=O)C1 (stereo not drawn)	x	i	x	x	x	x	x	x	x
Cc1ccc(S(=O)(=O)c2c(CO)c(-c3ccccc3)nn2C)cc1	-13.0	i	i	-0.34	i	i	x	x	x
COC(Cn1c2c(c3cc(C)ccc31)CCCC2NCc1ccccc1)OC (stereo not drawn)	-6.8	i	i	-1.11	i	i	x	x	x
Cc1ccc(C2=NN(S(=O)(=O)c3ccccc3)C(c3ccccc3O)C2)cc1 (stereo not drawn)	-8.2	i	i	0	i	i	x	x	x
CC(=O)C1=C(C)NC(SCC(=O)c2cc(Cl)ccc2Cl)=C(C#N)C1c1ccco1 (stereo not drawn)	-6.5	-14.2*	i	1.11	-14.1*	11*	74.5%*	i	35.0%*
CCSc1ccccc1C(=O)Nc1ccc(S(=O)(=O)NC(C)=O)cc1	-5.0	i	i	2.06	i	i	x	x	x
O=C(CN1CCN(C(=O)N2CCOCC2)CC1)Nc1cc(Cl)ccc1Cl	-3.3	i	i	0.27	i	i	x	x	x
Brc1ccc(Cn2c(-c3ccc(Br)o3)nc3ccccc32)o1	-7.7	i	i	2.5	-8.76*	i	i	i	32.5%*
CCc1cc(C(=O)N2CCN(c3ncccn3)CC2)sc1C	-13.5	i	i	0.07	i	i	x	x	x
CCN(CC)c1nc2cc(C)ccc2cc1/C=C(\C#N)C(N)=O	-9.1	i	i	-0.19	i	i	x	x	x
CCOC(=O)c1sc(NC(=S)NC(=O)c2ccccc2Cl)c(C(=O)OCC)c1C	-7.6	i	i	0	-9.1*	i	i	i	i
CCOc1ccccc1N/C=C/C(=O)C(C)(C)C	-8.5	i	i	1.18	i	i	i	i	i
CC1=C(C)CC(C(=O)N2CCN(Cc3ccc4c(c3)OCO4)CC2)C(C(=O)O)C1 (stereo not drawn)	-8.1	i	i	0.05	i	i	x	x	x
